A short description of series [1]: Cytotoxicity against thioguanine-resistant human C32TG cells harboring HGPRT deletion mutant assessed as inhibition of cell proliferation after 4 days by Coulter counter analysis. Type of series: cell-based. In a few lines:
(§1)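 Cell proliferation in human A549 lung carcinoma, C32 melanoma and C32-TG (thioguanine-resistant, HGPRT-deficient C32 mutant) cells. Seeded at 7,500 (A549) or 15,000 (C32, C32-TG) cells per well; serial compound dilutions added 24 hr later. Four days at 37 °C, then trypsinized and counted by Coulter Counter. CC50 = concentration giving 50% proliferation versus untreated cells, by extrapolation; mean ± SEM of two or three independent tests.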

A short description of series [2]: Cytotoxicity against human C32 cells assessed as inhibition of cell proliferation after 4 days by Coulter counter analysis. The series is classed as cell-based. The essentials:
as §1

Series [3] in a line: Cytotoxicity against human A549 cells assessed as inhibition of cell proliferation after 4 days by Coulter counter analysis. The series is classed as cell-based. The essentials:
as §1

Series [4] deals with Plasmodium falciparum. Description: Antimalarial activity against chloroquine and pyrimethamine-resistant early trophozoite stage of Plasmodium falciparum W2 in human red blood cells assessed as [3H]hypoxanthine uptake after 96 hrs. The series is classed as functional, organism-based. In a few lines:
(§2)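 P. falciparum cultured in RPMI-1640-LPLF with 10% human plasma, sorbitol-synchronised; assay started with >90% rings at 0.5% parasitaemia, 2% haematocrit in hypoxanthine-free medium. Ten 2-fold serial dilutions for 96 h, [3H]-hypoxanthine (0.2 µCi/well) added at ~48 h. IC50 from non-linear regression of incorporation versus log concentration; three independent experiments, mean ± SD.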

Series [5] deals with Plasmodium falciparum. Description: Antimalarial activity against wild type early trophozoite stage of Plasmodium falciparum D6 in human red blood cells assessed as [3H]hypoxanthine uptake after 96 hrs. The series is classed as functional, organism-based. In a few lines: as §2
Series [6] can be described thus: Inhibition of Plasmodium vivax N-terminal hexahistidine-tagged HGPRT. The essentials:
(§3)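 N-terminal hexa-histidine tagged enzymes purified to homogeneity by IMAC. Ki from Hanes' plots with guanine fixed at 60 μM and PRib-PP varied (2-1000 μM) according to Km(app); one concentration of each inhibitor.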

A short description of series [7]: Inhibition of Plasmodium falciparum HGXPRT. The essentials:
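PfHGXPRT purified by a published procedure. Ki from Hanes' plots with guanine fixed at 60 μM and PRib-PP varied (2-1000 μM) according to Km(app); one concentration of each inhibitor.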

The target in series [8] is T1, Hypoxanthine-guanine phosphoribosyltransferase (Homo sapiens, UniProt P00492).
T1 sequence (P00492 whole entry): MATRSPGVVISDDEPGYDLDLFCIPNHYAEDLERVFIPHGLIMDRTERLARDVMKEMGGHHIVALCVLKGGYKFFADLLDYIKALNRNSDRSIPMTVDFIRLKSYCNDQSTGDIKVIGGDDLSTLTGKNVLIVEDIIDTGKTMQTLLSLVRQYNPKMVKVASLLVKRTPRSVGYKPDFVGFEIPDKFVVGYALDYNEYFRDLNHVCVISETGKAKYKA
Kind of series: Inhibition of human N-terminal hexahistidine-tagged HGPRT. The essentials: as §3

Some results are limits rather than exact numbers.

For the compound `CCOC(=O)[C@H](Cc1ccccc1)NP(=O)(COCC(COCP(=O)(N[C@@H](Cc1ccccc1)C(=O)OCC)N[C@@H](Cc1ccccc1)C(=O)OCC)Cn1cnc2c(=O)[nH]c(N)nc21)N[C@@H](Cc1ccccc1)C(=O)OCC`, the CC50 at 96 h in series [1] was 109 µM; in series [2], 130 µM; in series [3] it was greater than 300 µM. For the same compound, the values for the IC50 in the series on Plasmodium falciparum [4] and with Plasmodium falciparum [5] were 7.1 µM and 9.7 µM, respectively.
For `CCCCCCCCCCCCCCCCOCCCOP(=O)(CCOCCn1cnc2c(=O)[nH]c(N)nc21)OCCCOCCCCCCCCCCCCCCCC`, in that order: greater than 300 µM, greater than 300 µM, greater than 300 µM, 68 µM and 59 µM.
`Nc1nc2c(ncn2CCOCCP(=O)(O)O)c(=O)[nH]1`: the CC50 at 96 h in series [1], in series [2] and in series [3] was greater than 300 µM in each case. For the same compound, the IC50 with Plasmodium falciparum [5] came out at 242 µM.
Consider `O=c1[nH]cnc2c1ncn2CC(COCP(=O)(O)O)COCP(=O)(O)O`, for which the Ki in series [6] turned out to be 2 µM; in series [7], 5 µM; in series [8], 1 µM.
Regarding `CCOC(=O)[C@H](Cc1ccccc1)NP(=O)(COCC(COCP(=O)(N[C@@H](Cc1ccccc1)C(=O)OCC)N[C@@H](Cc1ccccc1)C(=O)OCC)Cn1cnc2c(=O)[nH]cnc21)N[C@@H](Cc1ccccc1)C(=O)OCC`, the CC50 at 96 h turned out to be 55 µM in series [1], 41 µM in series [2] and 101 µM in series [3]. The IC50 in the series on Plasmodium falciparum [4] stood at 4 µM; in the series on Plasmodium falciparum [5] it was 3.8 µM.
In the case of `Nc1nc2c(ncn2CC(COCP(=O)(O)O)COCP(=O)(O)O)c(=O)[nH]1`, the CC50 at 96 h in series [1], in series [2] and in series [3] was greater than 300 µM each time. The Ki in series [6] was found to be 0.6 µM; in series [7] it was 0.07 µM; in series [8] it was 0.03 µM.
Take `Nc1nc2c(ncn2C(COCP(=O)(O)O)COCP(=O)(O)O)c(=O)[nH]1`: the Ki in series [6] came to 18 µM; in series [7], 2 µM; in series [8], 37 µM.
As for `CCOC(=O)[C@H](C)NP(=O)(CCOCCn1cnc2c(=O)[nH]c(N)nc21)N[C@@H](C)C(=O)OCC`, the CC50 at 96 h in series [1], in series [2] and in series [3] was greater than 300 µM throughout. Further, the IC50 with Plasmodium falciparum [4] was 48 µM; in the series with Plasmodium falciparum [5] it was 42 µM.
Turning to `CCCCCCCCCCCCCCCCOCCCOP(=O)(O)CCOCCn1cnc2c(=O)[nH]c(N)nc21`, the CC50 at 96 h in series [1] stood at 36 µM; in series [2], 61 µM; in series [3] it was 61 µM. In addition, the IC50 is 4.7 µM in the series on Plasmodium falciparum [4] and 7.6 µM in the series with Plasmodium falciparum [5].
For the compound `Nc1nc2c(ncn2CC(COCCP(=O)(O)O)OCCP(=O)(O)O)c(=O)[nH]1` (centres undefined), the Ki came out at 0.7 µM in series [6], 0.5 µM in series [7] and 0.6 µM in series [8].

Usually CC50 stands for the concentration that lowers cell viability or growth by half. Broadly, the IC50 is the point on the concentration scale where inhibition reaches its midpoint. As a reminder, the Ki is the dissociation constant of the complex between target and ligand, obtained from inhibition or displacement. High values mean lower affinity, low ones higher affinity.

For the origin of these results see ChEMBL document CHEMBL2321688, “Acyclic nucleoside phosphonates containing a second phosphonate group are potent inhibitors of 6-oxopurine phosphoribosyltransferases and have antimalarial activity” (J Med Chem, 2013).
